≈ marks a conversion by molar mass, not a printed value.
Tests used:
TZM = assay: Cytotoxicity against human TZM-bl cells incubated for 3 days by MTS assay; type: cell-based; settings: 72 h
[1] = Solubility of compound in pH 7.4 PBS buffer at 1 mg incubated for overnight by LC-MS/MS analysis; type: physicochemical; settings: in vitro
In short: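 Aqueous solubility was measured in phosphate buffer at pH 7.4 and reported in mg/mL.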

[2] = Apparent permeability from apical to basolateral side in human Caco2 cells at 5 uM measured for 120 mins by LC-MS/MS analysis; type: ADME, cell-based; settings: caco-2, 2 h
[3] = Apparent permeability from basolateral side to apical side in human Caco2 cells at 5 uM measured for 120 mins by LC-MS/MS analysis; type: ADME, cell-based; settings: caco-2, 2 h
[4] = Apparent permeability from apical to basolateral side in human Caco2 cells at 5 uM preincubated with vals-podar for 30 mins and measured for 120 mins by LC-MS/MS analysis; type: ADME, cell-based; settings: Caco-2, with valspodar (printed as vals-podar; concentration not stated)
In short: (§1)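 Bidirectional Caco-2 transport run with the P-gp inhibitor valspodar at 1 μM. Papp is given as ×10−6 cm/sec for each direction, and the efflux ratio is taken from B-to-A over A-to-B.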

[5] = Apparent permeability from basolateral side to apical side in human Caco2 cells at 5 uM preincubated with vals-podar for 30 mins and measured for 120 mins by LC-MS/MS analysis; type: ADME, cell-based; settings: Caco-2, with valspodar (printed as vals-podar; concentration not stated); in short: as §1
[6] = Metabolic stability in human liver microsomes assessed as parent compound remaining at 3 uM preincubated for 3 mins followed by NADPH addition and measured up to 120 mins by LC-MS/MS analysis; type: ADME, Microsome; settings: read-out: Stability
[7] = Intrinsic clearance in human liver microsomes at 3 uM preincubated for 3 mins followed by NADPH addition and measured up to 120 mins by LC-MS/MS analysis; type: ADME, Microsome; settings: 2 h
[8] = Half life in human liver microsomes at 3 uM preincubated for 3 mins followed by NADPH addition and measured up to 120 mins by LC-MS/MS analysis; type: ADME, Microsome; settings: 2 h
[9] = Protein binding in human plasma at 5 uM measured for 4 hrs by LC-MS/MS analysis; type: ADME, cell-free
Cytochrome P450 1A2 = biological target: T1, Cytochrome P450 1A2 (Homo sapiens, UniProt P05177); assay: Inhibition of CYP1A2 in human liver microsomes using phenacetin as substrate preincubated for 5 mins followed by NADPH addition and measured for 10 to 30 mins by LC-MS/MS analysis; type: ADME
T1 sequence (P05177 whole entry): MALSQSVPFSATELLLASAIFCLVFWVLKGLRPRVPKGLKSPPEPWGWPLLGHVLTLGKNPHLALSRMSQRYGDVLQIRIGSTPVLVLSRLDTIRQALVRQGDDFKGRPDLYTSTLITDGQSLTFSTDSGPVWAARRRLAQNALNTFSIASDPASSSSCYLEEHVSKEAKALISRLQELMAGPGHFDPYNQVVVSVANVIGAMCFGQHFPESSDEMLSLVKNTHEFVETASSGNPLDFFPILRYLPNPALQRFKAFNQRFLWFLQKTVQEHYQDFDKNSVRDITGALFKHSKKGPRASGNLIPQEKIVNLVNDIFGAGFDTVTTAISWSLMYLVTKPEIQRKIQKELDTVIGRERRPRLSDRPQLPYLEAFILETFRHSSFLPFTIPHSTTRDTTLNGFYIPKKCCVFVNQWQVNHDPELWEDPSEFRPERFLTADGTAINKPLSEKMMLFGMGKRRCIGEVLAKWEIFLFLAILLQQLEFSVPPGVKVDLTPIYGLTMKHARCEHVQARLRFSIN
In short: (§2)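 Inhibition was screened in a panel of eight CYP450 isoforms, with test concentrations escalated up to 100 μM.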

Cytochrome P450 2B6 = biological target: T2, Cytochrome P450 2B6 (Homo sapiens, UniProt P20813); assay: Inhibition of CYP2B6 in human liver microsomes using bupropion as substrate preincubated for 5 mins followed by NADPH addition and measured for 10 to 30 mins by LC-MS/MS analysis; type: ADME; in short: as §2
T2 sequence (P20813 whole entry): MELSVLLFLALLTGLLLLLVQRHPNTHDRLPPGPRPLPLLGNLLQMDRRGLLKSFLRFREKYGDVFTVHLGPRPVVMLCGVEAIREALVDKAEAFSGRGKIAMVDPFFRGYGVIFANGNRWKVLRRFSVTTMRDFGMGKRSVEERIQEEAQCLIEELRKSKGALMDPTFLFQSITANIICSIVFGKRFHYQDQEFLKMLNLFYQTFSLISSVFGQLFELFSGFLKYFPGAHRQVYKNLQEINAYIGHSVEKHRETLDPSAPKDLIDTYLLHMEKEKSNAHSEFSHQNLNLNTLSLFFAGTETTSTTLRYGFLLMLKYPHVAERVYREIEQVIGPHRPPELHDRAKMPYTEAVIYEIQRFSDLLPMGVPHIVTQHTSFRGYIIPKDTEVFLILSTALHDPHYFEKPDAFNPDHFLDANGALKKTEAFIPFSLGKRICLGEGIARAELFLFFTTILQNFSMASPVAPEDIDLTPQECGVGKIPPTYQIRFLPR

Cytochrome P450 2C8 = biological target: T3, Cytochrome P450 2C8 (Homo sapiens, UniProt P10632); assay: Inhibition of CYP2C8 in human liver microsomes using amodiaquine as substrate preincubated for 5 mins followed by NADPH addition and measured for 10 to 30 mins by LC-MS/MS analysis; type: ADME; in short: as §2
T3 sequence (P10632 whole entry): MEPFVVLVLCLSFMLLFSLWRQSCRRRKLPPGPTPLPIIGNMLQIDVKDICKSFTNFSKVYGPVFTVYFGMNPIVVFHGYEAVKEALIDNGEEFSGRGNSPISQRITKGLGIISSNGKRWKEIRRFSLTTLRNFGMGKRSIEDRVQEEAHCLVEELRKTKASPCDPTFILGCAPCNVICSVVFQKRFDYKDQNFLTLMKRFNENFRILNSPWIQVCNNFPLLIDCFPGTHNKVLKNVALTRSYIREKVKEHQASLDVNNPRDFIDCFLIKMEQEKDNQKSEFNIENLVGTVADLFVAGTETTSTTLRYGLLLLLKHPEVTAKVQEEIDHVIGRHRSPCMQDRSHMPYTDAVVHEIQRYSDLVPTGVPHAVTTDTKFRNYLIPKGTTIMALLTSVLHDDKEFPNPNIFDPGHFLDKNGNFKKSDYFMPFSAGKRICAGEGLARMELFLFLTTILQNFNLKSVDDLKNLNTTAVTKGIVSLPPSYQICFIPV

Cytochrome P450 2C9 = Cytochrome P450 2C9 (Homo sapiens, UniProt P11712); assay: Inhibition of CYP2C9 in human liver microsomes using diclofenac as substrate preincubated for 5 mins followed by NADPH addition and measured for 10 to 30 mins by LC-MS/MS analysis; type: ADME; in short: as §2
Cytochrome P450 2C9, sequence (P11712 whole entry): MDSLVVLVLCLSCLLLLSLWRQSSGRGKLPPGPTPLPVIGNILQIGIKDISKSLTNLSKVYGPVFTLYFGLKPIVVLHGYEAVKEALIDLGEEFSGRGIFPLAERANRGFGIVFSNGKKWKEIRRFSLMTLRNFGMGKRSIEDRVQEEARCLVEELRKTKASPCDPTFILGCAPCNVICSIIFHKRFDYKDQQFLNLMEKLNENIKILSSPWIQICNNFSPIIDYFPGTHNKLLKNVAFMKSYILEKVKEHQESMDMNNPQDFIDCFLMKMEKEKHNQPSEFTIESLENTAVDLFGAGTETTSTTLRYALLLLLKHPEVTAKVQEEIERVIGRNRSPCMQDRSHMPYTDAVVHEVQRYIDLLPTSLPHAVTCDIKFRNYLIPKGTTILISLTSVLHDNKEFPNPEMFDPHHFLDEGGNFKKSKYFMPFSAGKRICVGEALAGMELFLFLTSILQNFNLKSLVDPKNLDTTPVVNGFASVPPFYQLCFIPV

Cytochrome P450 2C19 = Cytochrome P450 2C19 (Homo sapiens, UniProt P33261); assay: Inhibition of CYP2C19 in human liver microsomes using S-mephenytoin as substrate preincubated for 5 mins followed by NADPH addition and measured for 10 to 30 mins by LC-MS/MS analysis; type: ADME; in short: as §2
Cytochrome P450 2C19, sequence (P33261 whole entry): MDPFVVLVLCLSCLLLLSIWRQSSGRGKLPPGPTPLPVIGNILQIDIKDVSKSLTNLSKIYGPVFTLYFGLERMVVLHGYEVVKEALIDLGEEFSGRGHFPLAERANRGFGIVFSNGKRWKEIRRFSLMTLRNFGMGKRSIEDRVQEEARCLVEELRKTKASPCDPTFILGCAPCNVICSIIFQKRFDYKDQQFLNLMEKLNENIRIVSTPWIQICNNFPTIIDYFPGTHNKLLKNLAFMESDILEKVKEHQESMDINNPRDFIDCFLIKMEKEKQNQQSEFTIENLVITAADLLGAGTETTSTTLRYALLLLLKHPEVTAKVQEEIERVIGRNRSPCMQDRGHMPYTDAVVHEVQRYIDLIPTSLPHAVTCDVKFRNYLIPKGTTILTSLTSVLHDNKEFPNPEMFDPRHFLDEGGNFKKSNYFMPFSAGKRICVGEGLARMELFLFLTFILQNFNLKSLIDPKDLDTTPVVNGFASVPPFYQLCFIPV

Cytochrome P450 2D6 = Cytochrome P450 2D6 (Homo sapiens, UniProt P10635); assay: Inhibition of CYP2D6 in human liver microsomes using bufuralol as substrate preincubated for 5 mins followed by NADPH addition and measured for 10 to 30 mins by LC-MS/MS analysis; type: ADME; in short: as §2
Cytochrome P450 2D6, sequence (P10635 whole entry): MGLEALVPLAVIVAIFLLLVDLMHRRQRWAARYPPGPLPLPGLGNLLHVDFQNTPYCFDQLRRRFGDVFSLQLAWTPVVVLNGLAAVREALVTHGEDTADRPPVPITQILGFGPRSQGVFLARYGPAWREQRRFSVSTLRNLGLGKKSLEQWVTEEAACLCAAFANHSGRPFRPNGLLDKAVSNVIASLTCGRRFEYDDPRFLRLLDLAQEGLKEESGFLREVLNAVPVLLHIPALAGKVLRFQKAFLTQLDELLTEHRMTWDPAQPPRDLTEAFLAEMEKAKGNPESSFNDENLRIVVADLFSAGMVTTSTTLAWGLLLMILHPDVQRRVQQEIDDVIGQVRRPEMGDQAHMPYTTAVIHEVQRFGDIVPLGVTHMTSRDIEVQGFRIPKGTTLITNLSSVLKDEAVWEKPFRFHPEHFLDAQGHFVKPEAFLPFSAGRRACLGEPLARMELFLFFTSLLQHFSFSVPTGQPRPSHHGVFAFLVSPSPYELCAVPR

CYP3A [10] = biological target: T4, CYP3A (Homo sapiens, UniProt P08684+P20815+P24462+Q9HB55); assay: Inhibition of CYP3A in human liver microsomes using testosterone as substrate preincubated for 5 mins followed by NADPH addition and measured for 10 to 30 mins by LC-MS/MS analysis; type: ADME; settings: probe testosterone; in short: as §2
CYP3A [11] = biological target: T4, CYP3A; assay: Inhibition of CYP3A in human liver microsomes using midazolam as substrate preincubated for 5 mins followed by NADPH addition and measured for 10 to 30 mins by LC-MS/MS analysis; type: ADME; settings: probe midazolam; in short: as §2
[12] = Cytotoxicity against dog Cf2Th-CCR5 cells infected with CD4-dependent pseudovirus HIV1 ADA incubated for 48 hrs by MTS assay

solubility [1]: 734 µg/mL (≈ 1730 µM)
Papp [2]: 6.51 ×10⁻⁶ cm/s
Papp [3]: 20.3 ×10⁻⁶ cm/s
Papp A→B at 2 h, 5 µM [4]: 14 ×10⁻⁶ cm/s
Papp B→A at 2 h, 5 µM [5]: 10.5 ×10⁻⁶ cm/s
remaining at 2 h, 3 µM [6]: 93.5%
CLH [7]: < 11.6 µL/min/mg
t1/2 [8]: > 2 h
PPB [9]: 99.2%
IC50 (Cytochrome P450 1A2): 70.1 µM
IC50 (Cytochrome P450 2B6): 85.4 µM
IC50 (Cytochrome P450 2C8): > 100 µM
IC50 (Cytochrome P450 2C9): > 100 µM
IC50 (Cytochrome P450 2C19): > 100 µM
IC50 (Cytochrome P450 2D6): > 100 µM
IC50 (CYP3A [10]): > 62.2 µM
IC50 (CYP3A [11]): > 100 µM
SMILES: Cc1cc(-c2ccc(C(F)(F)F)cn2)[nH]c1C(=O)N[C@@H](CN)c1ncc(CO)s1
CC50 (TZM): 109 µM
Activity [12]: Non-Toxic
